Compounds with a hit are over-represented: about 9.2% of the library has one in this group of screens.
Autophagy mod – autophagy modulators in MEF cells, primary screen, imaging, high-content, MEF GFP-LC3; calls only at 10 µM (by protocol); MEF GFP-LC3 puncta imaging; test concentration mostly 10 µM; hit rate 0.98% among 190,000;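 active means percentage of spot-positive cells more than 3 SD above its plate mean, without a fluorescence outlier flag or 80% toxicity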;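 further: spot-positive cell cutoff set from DMSO-treated cells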
PTEN del growth – growth suppression of PTEN-null HCT116, primary screen, cell-based, CellTiter-Glo. hit rate 1.2% among 140,000. HCT116 PTEN-null viability, 60 h; active compounds read low. AID 827, 2007. viability, % at 10 µM;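 active means viability at or below a set limit, 4 SD under the median of all tested compounds, cut at about 3.7% in these data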;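 further: PTEN knockout HCT116 line with beta catenin targeted HCT116 as companion control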
Dynein cargo inh – inhibitors of GR-EGFP nuclear translocation, primary screen, dynein cargo transport inhibitor project, imaging, high-content, 3617.4 mouse cells; z-score, hits read low; hit rate 0.47% among 220,000; test concentration mostly 20 µM; stimulated with dexamethasone, 1 µM; active compounds read low;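 active means plate z-score of nuclear minus cytoplasmic receptor signal below a set negative limit, without overly bright fluorescence or cell loss, cut at about -3.5 in these data, passing the limit was not always enough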;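 further: z-score of nuclear minus cytoplasmic ring GR-EGFP intensity difference per well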
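medium = tetracycline-free induction medium containing charcoal-stripped FBS | probe or stimulus = dexamethasone, 1.0 µM final | timing = 48 h induction, then 1 h compound, then 30 min agonist, 37 °C | detection = automated 10x imaging of fixed Hoechst-stained cells | read-out basis = nuclear versus cytoplasmic GR-EGFP signal, averaged per well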
L major viab – Leishmania major promastigote growth inhibition, primary screen; Leishmania major promastigotes, resazurin fluorescence viability; inhibition, % at 10 µM; hit rate 9% among 200,000; AID 1063, 2008; in the data active means inhibition above about 50%;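 further: promastigotes grown with compound for 44 hours at 28 °C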
bCat KO growth – primary screen for growth suppressors in beta-catenin knockout HCT116 cells (colon tumor, human) | AID 818, 2007 | hit rate 1.5% among 140,000 | viability, % at 10 µM | HCT116 beta-catenin knockout viability, CellTiter-Glo, 60 h; active compounds read low;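 active means viability at or under a set limit, the compound median less 4 SD, cut at about 6% in these data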;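 further: 0% = Hyamine 1622 control at 20 µM and 100% = untreated cell control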
* marks the source's active call; other numbers are inactive results; i = inactive; / = no result given; + = active, no number.

SMILES	Autophagy mod	PTEN del growth	Dynein cargo inh	L major viab	bCat KO growth
COc1ccccc1Cc1nc2ccccc2n1S(=O)(=O)c1ccc(Cl)cc1	i	90.4	0.193	75.5*	76.5
CCCCc1cc(=O)oc2c(C)c(OCc3nn[nH]n3)ccc12	/	/	0.859	/	/
COC(=O)c1sccc1Oc1c(Cl)cccc1[N+](=O)[O-]	i	/	1.46	9.3	/
CN(C(=O)c1sc2nc(N3CCOCC3)c3c(c2c1N)CCCC3)c1ccccc1	i	/	1.12	100.2*	/
Cc1cc(C)c(S(=O)(=O)Nc2ccccc2-c2ccccc2)c(C)c1	i	105.1	-0.686	31.6	99.2
CC(=O)N1CC23C=CC(CC2CC12CCCCCC2)O3 (stereo not drawn)	i	/	3.35	9.4	/
COCCCNC(=S)Nc1cccc2ncccc12	i	/	-0.794	-0.8	/
COC(=O)CN1C(=S)N(c2ccc(OC)cc2)C(=O)/C1=C/c1cccs1	i	93.9	-0.577	69.0*	88.6
CCOc1ccc(NC(=O)CC(NCc2ccccn2)C(=O)O)cc1 (stereo not drawn)	i	/	-0.945	-2.1	/
CN(Cc1cn(C)nc1-c1ccccc1F)Cc1nccn1C	i	/	-0.271	-4.3	/
O=C(CCN1C(=O)c2cccc3cccc(c23)C1=O)N1CCOCC1	i	/	-1.16	4.4	/
CCOC(=O)C1CCCN(C(=O)c2cnn3c(C(F)F)cc(-c4ccc(C)cc4)nc23)C1 (stereo not drawn)	i	56.5	-0.875	98.0*	57.3
C=CCNC(=O)c1cc(Cl)ccc1[N+](=O)[O-]	i	102.2	-0.239	-3.5	94.8
CCn1nc(C)cc1C(=O)Sc1ccc(Cl)cc1Cl	/	/	-2.04	/	/
COc1ccccc1-c1c(C)nn2c(N3CCN(c4ccccc4OC)CC3)cc(C)nc12	i	35.6	0.089	32.5	15.4
CCn1nc(C(=O)OCC(=O)c2ccc(F)cc2)c2ccccc2c1=O	i	/	-0.215	-3.2	/
Cc1ccccc1NC(=O)CNC(=O)c1ccc(C(F)(F)F)cc1	i	95.6	0.492	62.1*	91.7
Clc1cccc(-c2cc3nc4c(c(N5CCN(c6cnccn6)CC5)n3n2)CCCC4)c1	i	34.5	-0.423	61.6*	39.9
Clc1cccc(CN2CCC(Cc3ccccc3)CC2)c1	i	91.3	0.0333	86.0*	83.8
O=C(O)c1cc2c(cc1Br)OCCCO2	i	106.1	-0.189	-5.3	96.4
c1ccc(-c2cc3ccccc3nc2N2CCCC2)cc1	i	101.8	0.146	0.5	97.4
S=C(Nc1ccccc1Cl)NC1CCC(NC(=S)Nc2ccccc2Cl)CC1 (stereo not drawn)	i	/	-0.0259	-5.7	/
COc1ccc(CC(=O)NCc2nnc(SCC(=O)Nc3ccc(OC)cc3)n2C)cc1	i	/	0.104	-3.5	/
COc1ccc(C2CC(c3ccccc3)=NN2c2ccc(S(N)(=O)=O)cc2)cc1 (stereo not drawn)	i	/	0.0754	29.8	/
COc1cc(C(=O)Oc2ccccc2/C=N/NC(=O)c2ccc(Cl)cc2)cc(OC)c1OC	i	6.4	-0.78	93.1*	7.2
SMILES	Autophagy mod	PTEN del growth	Dynein cargo inh	L major viab	bCat KO growth
CCOc1ccc(CNC2CCCc3ccccc32)cc1 (stereo not drawn)	i	/	2.52	69.7*	/
CCOC(=O)C1(Cc2cccc(Cl)c2)CCCN(C2CCN(C(C)=O)CC2)C1 (stereo not drawn)	i	/	-0.964	83.2*	/
CCN(Cc1ccccc1)C(c1ccncc1)c1nnnn1C(C)(C)C (stereo not drawn)	i	86.9	-0.155	11.4	95.9
CCn1c(SCc2nc3ccccc3s2)nnc1-c1ccccc1	i	102.0	-0.595	65.3*	100.1
O=C(COc1ccc([N+](=O)[O-])cc1)Nc1ccc(CN2CCOCC2)cc1	i	/	-0.117	62.9*	/
CC(C)(CO)NCC#Cc1ccccc1	i	/	-0.582	-5.4	/
Cc1ccc(N(CC(=O)Nc2ccc(S(=O)(=O)N3CCOCC3)cc2)S(C)(=O)=O)cc1C	i	101.8	1.18	7.4	94.7
CN1CCN(c2ccc(C(=O)c3ccccc3)cc2[N+](=O)[O-])CC1	i	88.0	0.638	80.9*	90.8
COc1ccccc1N1CCN(C2CCN(S(=O)(=O)c3ccc4ccccc4c3)CC2)CC1	i	58.3	-0.06	54.9*	58.5
Cc1nn(Cc2ccccc2)c(C)c1NC(=O)c1ccc([N+](=O)[O-])cc1[N+](=O)[O-]	i	84.1	-0.647	62.5*	81.2
